# Assay results from different studies.
# Protocols differ between the studies behind these lines.
# Target: Serine/threonine-protein kinase PLK2 (PLK2, Homo sapiens, UniProt Q9NYY3)
Compound,test,conditions,remaining binding
N#Cc1ccc(Nc2ccc3[nH]c(=O)[nH]c3c2)c(Cl)c1,"cell-free assay, competition with immobilised ligand",1 µM,86%
c1cnn2ncc(-c3ccnc(N4CCC45COC5)n3)c2c1,binding,1 µM,87%
CCC(=O)N[C@H]1CC[C@@H](C(=O)N(C)c2ccc(-c3nc4ccccc4o3)cc2)C1,"cell-free assay, competition with immobilised ligand",1 µM,96%
COc1cnc(Nc2cccc(S(N)(=O)=O)c2)nc1N1CCN(c2ccccc2)CC1,"binding, competition with immobilised ligand",1 µM,94%
CCN1CCN(Cc2ccc(C(=O)Nc3ccc(C)c(Oc4ccc5c(c4)CC(=O)N5)c3)cc2C(F)(F)F)CC1,"binding, competition with immobilised ligand",1 µM,66%
FC(F)(F)c1ccc2c(c1)nc(-c1cccnc1)n2C1CC1,"cell-free assay, competition with immobilised ligand",1 µM,94%
FC(F)(F)Oc1cccc(-c2cnc3ccc(-c4ccncc4)nn23)c1,"cell-free assay, competition with immobilised ligand",5 µM,77%
Cc1cnn2ncc(-c3ccnc(N(C)C)n3)c2c1,binding,1 µM,94%
O=C(c1ccc(Nc2ncc(Cl)c(-c3ccc(Cl)s3)n2)cc1)N1CCC(N2CCCC2)CC1,"binding, competition with immobilised ligand",1 µM,47%
CN(C)c1ncc(F)c(-c2cnn3ncccc23)n1,binding,1 µM,78%
COc1cnc(Nc2cccc(S(N)(=O)=O)c2)nc1N1CCN(c2ccccc2)C(=O)C1,"binding, competition with immobilised ligand",1 µM,80%
CN(C)CC#Cc1ccc(OCCCc2sc(N3CCc4cccc(C(=O)Nc5nc6ccccc6s5)c4C3)nc2C(=O)O)c(F)c1,"cell-free assay, competition with immobilised ligand",1 µM,94%
CC1CCCN1c1nccc(-c2cnn3ncccc23)n1 (centres unmarked),binding,1 µM,100%
Cc1c(NC(=O)c2cc(C(N)=O)nc3cc(F)ccc23)c(C(F)(F)F)nn1Cc1ccc(C(C)(C)C)cc1,"cell-free assay, competition with immobilised ligand",1 µM,100%
O=C(NCCCN1CCOCC1)c1ccc(Nc2nccc(-c3cc4ccccc4s3)n2)cc1,"binding, competition with immobilised ligand",1 µM,44%
C[C@H]1CCN(c2nccc(-c3cnn4ncccc34)n2)C1,binding,1 µM,91%
C[C@@H]1CN(c2cc(-c3nn(C)c4ccc(OC5(C)CC5)cc34)ncn2)C[C@H](C)O1,"cell-free assay, competition with immobilised ligand",1 µM,68%
CN(CCCC(F)(F)F)c1nccc(-c2cnn3ncccc23)n1,binding,1 µM,99%
Cc1cnc(Nc2ccc(C(=O)N3CCC(N4CCCC4)CC3)cc2)nc1-c1cc2ccccc2s1,"binding, competition with immobilised ligand",1 µM,52%
O=C(NCC1CCOCC1)c1n[nH]cc1NC(=O)c1c(F)cccc1F,"binding, competition with immobilised ligand",1 µM,96%
